Compound activity (PubChem BioAssay)
Calb FLC: C. albicans growth inhibition with fluconazole, primary screen, CaCi-2 strain, Alamar Blue fluorescence; C. albicans CaCi-2 (fluconazole-resistant clinical isolate) + fluconazole, 48 h; growth inhibition, % (concentration not given with the values); 300,000 tested, 0.57% active; AID 1979, 2009;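 active = growth inhibition above about 58% in most replicates, limit read from the data, passing the limit was not always enough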;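 note: all wells also contain fluconazole at 8 µg/ml as a sub-toxic cotreatment; 0% = median of DMSO wells and 100% = median of geldanamycin control wells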
ARFGAP1 inhibitor: inhibitors of rat ARFGAP1 GAP activity, primary screen, biochemical, fluorescence polarization, GDP tracer. Arfgap1-stimulated ARF1 GTP hydrolysis, GDP FP detection. inhibition, % at 16.5 µM. 360,000 tested, 0.26% active. AID 651572, 2012;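 active = inhibition above a per-plate limit, mean inhibition of low control wells plus 3 SD, cut at about 25% in these data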;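 note: 0% = DMSO wells with enzyme and 100% = wells lacking Arfgap1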
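System: truncated rat Arfgap1 GAP domain / Benchmarks: high control wells lacking Arfgap1, low control full reaction with DMSO / Times: compound-enzyme preincubation 20 min, reaction 120 min, detection 60 min, 25 °C / Repeats: one replicate per compound / Also added: human ARF1(Δ1-17)-GTP substrate / Measured by: Tracer-displacement fluorescence polarization with EDTA stop, 620/688 nm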
PHOSPHO1 block: PubChem AID 1565. Phosphoethanolamine/phosphocholine phosphatase (Homo sapiens), Q8TCT1. recombinant PHOSPHO1, absorbance phosphatase assay. inhibition, % at 13.3 µM. 290,000 tested, 1.1% active; in the data active = inhibition above about 60%
Target sequence (Q8TCT1 whole entry, looked up): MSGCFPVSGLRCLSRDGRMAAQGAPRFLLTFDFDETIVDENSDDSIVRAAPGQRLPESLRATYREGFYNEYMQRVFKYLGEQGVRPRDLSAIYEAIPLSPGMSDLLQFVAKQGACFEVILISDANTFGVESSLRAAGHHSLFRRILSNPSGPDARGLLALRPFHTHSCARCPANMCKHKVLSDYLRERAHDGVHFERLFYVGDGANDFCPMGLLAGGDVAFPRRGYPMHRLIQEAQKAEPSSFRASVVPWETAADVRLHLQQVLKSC
VIM-2 inh: VIM-2 metallo-beta-lactamase inhibitors, primary screen, biochemical, epi-absorbance readout, Pseudomonas aeruginosa enzyme. purified VIM-2, nitrocefin hydrolysis, epi-absorbance fluorescence. inhibition, % at 5.6 µM. 290,000 tested, 0.89% active. AID 1527, 2009;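 active = inhibition above the mean of all tested compounds plus 3 SD, cutoff set per screening run, cut at about 7.5% in these data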;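 note: red hydrolysis product quenches plate fluorescence so inhibitors raise well fluorescence; 0% = enzyme with DMSO and 100% = DMSO without enzyme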
IMP-1 inhibitor: IMP-1 metallo-beta-lactamase inhibitors, primary screen, biochemical, epi-absorbance readout, Pseudomonas aeruginosa enzyme. purified IMP-1, nitrocefin hydrolysis, epi-absorbance fluorescence. inhibition, % at 5.6 µM. 290,000 tested, 0.45% active. AID 1556, 2009;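 active = inhibition above the mean plus 3 SD of all compounds in the same screening run, cut at about 4.5% in these data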;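 note: 0% = IMP-1 with DMSO and 100% = DMSO wells lacking enzyme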
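System – purified recombinant IMP-1 beta-lactamase · Input – IMP-1 dispensed at 0.2 nM · Timing – 15 min preincubation plus 25 min reaction at 25 °C · Signal – Epi-absorbance fluorescence, 480 nm excitation, 530 nm emission · Measure – percent IMP-1 inhibition derived from blank-referenced optical density · Controls – Enzyme-plus-DMSO low control, enzyme-free DMSO high control · Replication – singlicate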
ASAP1 GAP inh: inhibitors of human ASAP1 ArfGAP activity, primary screen, biochemical, fluorescence polarization; Arf-GAP with SH3 domain, ANK repeat and PH domain-containing protein 1 (Homo sapiens), …; ASAP1-stimulated ARF1 GTP hydrolysis, GDP FP detection; inhibition, % at 16.5 µM; 360,000 tested, 0.19% active; AID 624377, 2012; in the data active = inhibition above about 25%;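 note: 0% = vehicle with enzyme and substrate and 100% = no enzyme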
Target sequence (Q9ULH1 325-724 limits assumed): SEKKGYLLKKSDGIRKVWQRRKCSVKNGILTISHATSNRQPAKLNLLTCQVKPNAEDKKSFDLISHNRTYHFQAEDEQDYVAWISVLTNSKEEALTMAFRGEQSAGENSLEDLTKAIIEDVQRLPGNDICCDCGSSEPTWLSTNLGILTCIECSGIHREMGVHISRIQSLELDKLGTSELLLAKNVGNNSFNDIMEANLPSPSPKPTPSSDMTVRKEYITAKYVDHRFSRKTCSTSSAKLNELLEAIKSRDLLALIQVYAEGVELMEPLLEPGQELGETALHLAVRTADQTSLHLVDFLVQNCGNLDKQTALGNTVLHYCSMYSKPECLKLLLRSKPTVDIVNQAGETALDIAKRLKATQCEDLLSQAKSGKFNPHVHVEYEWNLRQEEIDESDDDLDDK
The depositor's hits bear a star; / = no result shown. Sampled rows, rich in hits. Any-hit rate of the full collection: about 2.6%.

SMILES | Calb FLC | ARFGAP1 inhibitor | PHOSPHO1 block | VIM-2 inh | IMP-1 inhibitor | ASAP1 GAP inh
Cc1ccc(NC(=O)CSc2nnc([C@@H](N)Cc3c[nH]c4ccccc34)o2)c(C)c1 | 109* | 4 | 38 | -1 | -4 | 10
Cc1ccc(-c2cc(-c3ccccc3)cc(-c3ccccc3)[n+]2-c2ccccc2C(=O)O)cc1 | 96* | 10 | / | / | / | -1
CCn1c(O)c(C=Nc2ccc(N3CCOCC3)cc2)c(=O)n(CC)c1=S | -12 | 7 | 31 | -1 | -1 | -3
Nc1cc2nc3ccccc3nc2cc1N | -7 | -1 | 60* | -2 | -3 | 3
CCn1c(O)c(C(=O)CC2NCCc3ccccc32)c(=O)n(CC)c1=S (centres undefined) | / | / | 2 | 0 | 9.6* | /
O=[N+]([O-])c1ccc(-[n+]2c(-c3ccccc3)cc(-c3ccccc3)cc2-c2ccccc2)cc1 | -2 | 17 | 36 | -1 | -4 | 7
COc1ccc(CCNCC2CCCO2)cc1 (centres undefined) | -2 | 6 | 13 | -2 | 0 | -11
O=C([O-])c1ccc(-[n+]2c(-c3ccccc3)cc(-c3ccccc3)cc2-c2ccccc2)cc1 | -22 | 2 | / | / | / | 7
Oc1c(Br)cc(Br)cc1Oc1ccc(Br)cc1Br | 87* | / | 13 | -2 | -2 | /
O=C(NCCN1CCC2(CC1)C(=O)NCN2c1ccccc1)C(c1ccccc1)c1ccccc1 | / | 13 | / | / | / | 8
COc1ccc(Cn2c(O)c(/C=N/NC(=O)c3ccccc3)c(=O)[nH]c2=O)cc1 | 81* | 13 | 2 | -1 | -1 | 14
N[C@@H](Cc1c[nH]c2ccccc12)c1nnc(SCc2ccc(F)cc2)o1 | 12 | 9 | 62* | 2 | -2 | 8
COc1ccc(-[n+]2c(-c3ccccc3)cc(-c3ccccc3)cc2-c2ccccc2)cc1 | 108* | 14 | / | / | / | 2
CCCOP(=O)(OCCC)C(NC(=O)c1cc(OC)c(OC)c(OC)c1)c1ccccc1 (centres undefined) | 34 | 4 | -14 | -1 | -4 | -3
C[C@]12CCC3[C@@H](CC[C@H]4C[C@@H](O)CC[C@]34C)C1CCC2=O (some centres undefined) | 80* | -3 | 33 | -3 | -4 | 12
O=C(Nc1ccccc1)N1Cc2cc(Br)ccc2-n2nncc2C1 | / | 16 | / | / | / | 10
COC(=O)C1C(c2ccc(F)cc2)CC2CCC1N2C (centres undefined) | / | 0 | / | / | / | 1
O=C1CC[C@@]2(O)[C@H]3Cc4ccc(O)c5c4[C@@]2(CCN3CC2CC2)C1O5 (some centres undefined) | / | -7 | / | / | / | -1
CCOCCN1CCN(c2nnc3n2-c2ccc(Cl)cc2C(c2ccccc2Cl)=NC3)CC1 | -4 | 8 | 35 | -3 | -4 | 11
O=C(NCCN1CCC2(CC1)C(=O)NCN2c1ccccc1)c1ccc(Cl)c(Cl)c1 | / | 4 | / | / | / | -5
Cc1ccc2nc(-c3ccc(CN4CCC(n5nnc6ccccc65)CC4)cc3)c(-c3ccccc3)nc2c1 | / | 12 | / | / | / | 13
CCOC(=O)CNC(=O)N1Cc2cc(Br)ccc2-n2nncc2C1 | / | -11 | / | / | / | -8
CCc1cc(OC)c(CCN)cc1OC | / | -20 | / | / | / | 14
Brc1ccc(Oc2ccc(Br)cc2Br)c(Br)c1 | / | 10 | / | / | / | -4
C=C(C)CSc1nnc([C@@H](N)Cc2c[nH]c3ccccc23)o1 | 26 | 0 | 89* | -5 | -4 | -1
SMILES | Calb FLC | ARFGAP1 inhibitor | PHOSPHO1 block | VIM-2 inh | IMP-1 inhibitor | ASAP1 GAP inh
COCCCN1CCN(c2nnc3n2-c2sc(Br)cc2C(c2ccccc2Cl)=NC3)CC1 | 1 | 4 | 24 | -4 | 8.3* | -5
CCC(COC(=O)c1cc(OC)c(OC)c(OC)c1)(c1ccccc1)N(C)C (centres undefined) | -11 | -11 | -9 | -6 | 41* | -10
CCOc1cccc(OCC)c2c(C)[n+](CC3CCCO3)c(C)c1-2 (centres undefined) | 3 | / | 95* | -2 | -4 | /
N[C@@H](Cc1c[nH]c2ccccc12)c1nnc(SCc2ccccc2)o1 | 10 | -7 | 22 | -1 | -4 | -12
CCC12CCN(CC3(O)CC3)C(Cc3ccc(O)cc31)C2(C)C (centres undefined) | / | -2 | / | / | / | 0
C[C@]12CC[C@@H](O)C[C@H]1CC[C@@H]1[C@@H]2CC[C@]2(C)C(=O)CC[C@@H]12 | -4 | 13 | / | / | / | 8
CC(C)NC1(c2ccccc2)CCCCC1 | / | 0 | / | / | / | 0
NC(=O)c1ccc(C(=O)Nc2ccc([As](=O)(O)O)cc2)cc1 | 1 | 9 | 28 | -2 | -3 | 3
CCn1nc(/C=C/c2ccccc2)nc2c(=O)n(C)c(=O)nc1-2 | 101* | -14 | 41 | -2 | -4 | -6
Cc1ccc(OC(=O)N(C)C[C@H]2OCc3cnnn3CCCC(=O)N([C@H](C)CO)C[C@H]2C)cc1 | / | -3 | / | / | / | -11
CCn1c(NN=O)nc2ccccc21 | 80* | 1 | 15 | -3 | -4 | -18
Nc1ncnc2c1ccn2[C@@H]1O[C@H](CO)[C@@H](O)[C@H]1O | 3 | / | / | / | / | -1
O=C1C2CCN(CC2)C1Cc1ccc(OCc2ccccc2)cc1 (centres undefined) | 109* | -16 | 43 | -1 | -2 | 2
COc1ccc(-n2c(O)c(/C=C/C=Nc3ccccc3)c(=O)[nH]c2=O)cc1 | 7 | 4 | 9 | 5 | 9.4* | -4
CN1CC[C@@H]2CN[C@H](c3ccccc3Br)C[C@@H]21 | / | 6 | / | / | / | -4
NC(=S)c1cn(C2OC(CO)C(O)C2O)c2ncnc(N)c12 (centres undefined) | -7 | -12 | -103 | 0 | 12* | -5
N#Cc1c(N2CCNCC2)nc(-c2ccco2)c2c1CCCC2 | -24 | 10 | 27 | 8.9* | -3 | -7
CCn1c(P(C)(=O)O)nc2ccccc21 | 1 | -3 | -9 | -3 | -2 | 9
Oc1ccc(-[n+]2c(-c3ccccc3)cc(-c3ccccc3)cc2-c2ccccc2)cc1 | 103* | 2 | / | / | / | 9
O=[As](O)(O)c1ccc(N=Nc2ccc(O)cc2)cc1 | 7 | 3 | 49 | -5 | 5.1* | -13
O=C(NCCN1CCC2(CC1)C(=O)NCN2c1ccccc1)c1ccc(F)cc1F | / | -2 | / | / | / | -4
OCC[N+]12CCC(CC1)C(C(O)(c1ccccc1)c1ccccc1)C2 (centres undefined) | -5 | 7 | 28 | -2 | -3 | -9
CC(C)C(CN1CCC(C)(c2cccc(O)c2)[C@@H](C)C1)NC(=O)C1Cc2ccc(O)cc2CN1 (some centres undefined) | / | 3 | / | / | / | 10
